Tests used:
[1] = target: LSD1/CoREST complex (Homo sapiens, UniProt O60341); test: Inhibition of human recombinant KDM1A/CoREST expressed in Escherichia coli using mono-methylated H3-K4 peptide as substrate assessed as H2O2 release preincubated for 15 mins followed by substrate addition measured for 12 mins by fluorescence-based microplate reader analysis
Procedure, shortened: (§1)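 Human recombinant KDM1A/CoREST, KDM1B, MAO A and MAO B used as enzyme sources; compounds incubated with the enzyme and results expressed as IC50.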

[2] = target: T1, Amine oxidase [flavin-containing] A (Homo sapiens, UniProt P21397); test: Inhibition of human recombinant MAOA expressed in Pichia pastoris preincubated for 15 mins measured after 30 mins by bioluminescent-coupled assay; procedure, shortened: as §1
T1 sequence (P21397 whole entry): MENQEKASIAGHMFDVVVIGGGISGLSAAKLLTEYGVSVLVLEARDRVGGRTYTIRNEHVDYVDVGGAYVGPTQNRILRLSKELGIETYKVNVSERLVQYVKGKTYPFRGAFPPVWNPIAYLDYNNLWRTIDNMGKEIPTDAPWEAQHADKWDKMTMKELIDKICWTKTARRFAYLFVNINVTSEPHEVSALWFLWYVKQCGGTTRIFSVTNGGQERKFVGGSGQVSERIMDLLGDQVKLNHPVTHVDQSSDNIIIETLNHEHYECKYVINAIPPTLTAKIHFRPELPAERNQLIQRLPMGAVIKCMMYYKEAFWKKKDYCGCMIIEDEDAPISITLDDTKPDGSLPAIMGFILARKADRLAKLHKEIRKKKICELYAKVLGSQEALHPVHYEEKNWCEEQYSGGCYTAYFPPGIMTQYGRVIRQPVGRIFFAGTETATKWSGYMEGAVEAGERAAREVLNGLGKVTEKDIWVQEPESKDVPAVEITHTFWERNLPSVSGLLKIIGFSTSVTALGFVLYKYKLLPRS

[3] = target: T2, Amine oxidase [flavin-containing] B (Homo sapiens, UniProt P27338); test: Inhibition of human recombinant MAOB expressed in Pichia pastoris preincubated for 15 mins measured after 30 mins by bioluminescent-coupled assay; procedure, shortened: as §1
T2 sequence (P27338 whole entry): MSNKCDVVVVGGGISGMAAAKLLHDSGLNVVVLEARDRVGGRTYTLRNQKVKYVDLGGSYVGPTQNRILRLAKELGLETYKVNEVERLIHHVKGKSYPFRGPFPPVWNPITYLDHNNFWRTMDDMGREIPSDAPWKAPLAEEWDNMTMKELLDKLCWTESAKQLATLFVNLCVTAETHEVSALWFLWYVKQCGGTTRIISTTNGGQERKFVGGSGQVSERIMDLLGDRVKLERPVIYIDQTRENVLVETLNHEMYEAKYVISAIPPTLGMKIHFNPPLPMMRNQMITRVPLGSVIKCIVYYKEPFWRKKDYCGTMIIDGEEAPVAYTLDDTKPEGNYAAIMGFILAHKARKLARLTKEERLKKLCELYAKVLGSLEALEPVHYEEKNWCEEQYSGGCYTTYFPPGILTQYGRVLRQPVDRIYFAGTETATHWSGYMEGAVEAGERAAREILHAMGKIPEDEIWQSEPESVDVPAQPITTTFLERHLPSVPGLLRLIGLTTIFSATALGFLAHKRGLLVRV

[4] = target: T3, Lysine-specific histone demethylase 2 (Homo sapiens, UniProt Q8NB78); test: Inhibition of KDM1B (unknown origin)
T3 sequence (Q8NB78 whole entry): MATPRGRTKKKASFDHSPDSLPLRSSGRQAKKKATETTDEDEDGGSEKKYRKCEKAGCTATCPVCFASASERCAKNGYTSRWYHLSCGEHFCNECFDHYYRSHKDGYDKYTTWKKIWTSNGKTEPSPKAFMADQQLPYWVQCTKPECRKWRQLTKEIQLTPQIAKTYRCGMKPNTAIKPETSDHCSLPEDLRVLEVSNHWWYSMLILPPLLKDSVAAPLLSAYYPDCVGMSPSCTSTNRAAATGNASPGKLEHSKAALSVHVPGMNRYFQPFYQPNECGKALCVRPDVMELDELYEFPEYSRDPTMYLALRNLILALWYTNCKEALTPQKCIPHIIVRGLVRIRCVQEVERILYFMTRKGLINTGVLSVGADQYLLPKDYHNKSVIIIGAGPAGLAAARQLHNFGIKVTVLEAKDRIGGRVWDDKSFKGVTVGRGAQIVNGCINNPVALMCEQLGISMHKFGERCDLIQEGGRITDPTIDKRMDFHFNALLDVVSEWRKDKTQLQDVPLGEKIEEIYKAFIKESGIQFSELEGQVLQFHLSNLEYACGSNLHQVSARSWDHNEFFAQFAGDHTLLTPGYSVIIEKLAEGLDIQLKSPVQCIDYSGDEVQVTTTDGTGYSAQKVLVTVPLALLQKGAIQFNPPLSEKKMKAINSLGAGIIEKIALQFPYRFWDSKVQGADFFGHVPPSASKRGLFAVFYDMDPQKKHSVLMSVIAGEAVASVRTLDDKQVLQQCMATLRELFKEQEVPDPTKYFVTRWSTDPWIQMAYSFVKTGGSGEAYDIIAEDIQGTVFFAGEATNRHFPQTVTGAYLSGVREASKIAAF

[5] = Tmax in CD1 mouse at 15 mg/kg, po administered as single dose; assay type: ADME, organism-based; settings: in vivo
Procedure, shortened: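 Single dose to CD1 mice: 5 mg/kg iv in 5% glucose with 10% tween 80, or 15 mg/kg orally in 5% glucose with 40% PEG. Plasma parameters derived from concentration–time profiles.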

[6] = target: Lysine-specific histone demethylase 1A (Homo sapiens) (UniProt O60341); test: Inhibition of KDM1A in human NB4 cells assessed as increase in GFI1B mRNA expression at biochemical IC50 measured after 24 hrs by RT-PCR analysis relative to control; assay type: cell-based; settings: NB-4
[7] = target: Lysine-specific histone demethylase 1A (Homo sapiens) (UniProt O60341); test: Inhibition of KDM1A in human NB4 cells assessed as increase in CD11b mRNA expression at biochemical IC50 measured after 24 hrs by RT-PCR analysis relative to control; assay type: cell-based; settings: NB-4
[8] = Anticlonogenic activity against 129sv mouse APL blast cells assessed as inhibition of colony formation of cells at 0.25 uM measured after 7 days relative to control; assay type: functional; settings: 168 h
[9] = organism: Homo sapiens; test: Selectivity ratio of IC50 for human recombinant MAOA expressed in Pichia pastoris to IC50 for human recombinant KDM1A/CoREST expressed in Escherichia coli

Row | IC50 [1] [nM] | IC50 [2] [nM] | IC50 [3] [nM] | IC50 [4] [nM] | Tmax [5] [h] | fold change (FC) [6] | fold change (FC) [7] | Ratio IC50 [9] | Compound | inhibition at 0.25 µM [8] [%]
1 | 42.6 | 25 | > 100000 | 11600 |  |  |  |  | N[C@@H]1C[C@H]1c1ccc(NC(=O)c2cccc(NC(=O)OCc3ccccc3)c2)cc1 (racemic) | 
2 | 189 |  |  |  | 12 |  |  |  | CN1CCN(c2ccc(C(=O)Nc3ccc([C@@H]4C[C@H]4N)cc3)cc2)CC1.Cl.Cl (racemic) | 
3 | 61.5 | 54.8 | 600 | 74700 |  |  |  |  | N[C@@H]1C[C@H]1c1ccc(NC(=O)c2ccc(N3CCOCC3)cc2)cc1 (racemic) | 
4 | 51.2 |  |  |  | 18 | 4.1 | 3.4 |  | CN1CCC(c2ccc(C(=O)Nc3ccc([C@@H]4C[C@H]4N)cc3)cc2)CC1.Cl (racemic) | 
5 |  |  |  |  |  | 4.9 | 3.2 |  | CN1CCN(c2ccc(C(=O)Nc3ccc([C@@H]4C[C@H]4N)cc3)cc2)CC1 (racemic) | 
6 | 61.4 | 193 | 62900 | 5700 |  | 4.8 | 3.8 |  | N[C@@H]1C[C@H]1c1ccc(NC(=O)c2ccc(N3CCOCC3)c(NC(=O)OCc3ccccc3)c2)cc1 (relative stereo) | 59
7 | 308 |  |  |  |  |  |  |  | N[C@@H]1C[C@H]1c1ccc(NC(=O)c2ccc(N3CCCCC3)c(NC(=O)OCc3ccccc3)c2)cc1 (relative stereo) | 
8 |  | 1000 | > 100000 | 4300 |  | 4.5 | 3 | > 10 | CN1CCN(c2ccc(C(=O)Nc3ccc([C@@H]4C[C@H]4N)cc3)cc2NC(=O)OCc2ccccc2)CC1 (relative stereo) | 57
9 |  | 345 | 27800 | 14900 |  | 5.6 | 3.2 |  | N[C@@H]1C[C@H]1c1ccc(NC(=O)c2ccc(NC(=O)OCc3ccccc3)c(N3CCOCC3)c2)cc1 (relative stereo) | 57
